Experimental data: ChEMBL document CHEMBL3414476, “Novel multitarget-directed ligands (MTDLs) with acetylcholinesterase (AChE) inhibitory and serotonergic subtype 4 receptor (5-HT4R) agonist activities as potential agents against Alzheimer's disease: the design of donecopride” (J Med Chem, 2015)
Active and inactive are the calls of the source. The rule behind the calls is not given here.

What was measured:
[1] = target: Cholinesterase (Equus caballus, UniProt P81908); test: Inhibition of equine serum BuChE pre-incubated for 5 mins before butyrylthiocholine iodide substrate by Ellman' method
Chain of Cholinesterase (P81908 whole entry): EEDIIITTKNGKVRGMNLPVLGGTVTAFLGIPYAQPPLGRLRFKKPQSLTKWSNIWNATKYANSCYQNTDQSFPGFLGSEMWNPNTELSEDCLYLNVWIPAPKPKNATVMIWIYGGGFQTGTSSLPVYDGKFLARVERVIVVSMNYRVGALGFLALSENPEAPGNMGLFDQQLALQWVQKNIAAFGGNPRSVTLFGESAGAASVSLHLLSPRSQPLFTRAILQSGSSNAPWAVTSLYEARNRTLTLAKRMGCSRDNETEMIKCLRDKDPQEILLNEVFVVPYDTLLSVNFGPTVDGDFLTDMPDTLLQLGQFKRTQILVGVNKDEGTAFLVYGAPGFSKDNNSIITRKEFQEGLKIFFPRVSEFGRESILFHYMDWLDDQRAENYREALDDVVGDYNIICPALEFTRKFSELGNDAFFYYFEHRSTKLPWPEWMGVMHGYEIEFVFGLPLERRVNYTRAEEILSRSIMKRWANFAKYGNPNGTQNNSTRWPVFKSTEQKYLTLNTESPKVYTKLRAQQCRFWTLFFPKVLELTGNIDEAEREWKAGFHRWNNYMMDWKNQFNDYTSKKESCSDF
How it was run: (§1)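 Ellman assay in 96-well format: 0.3 mM DTNB in phosphate buffer pH 7.4, compound in DMSO, and enzyme (human erythrocyte AChE or equine serum BuChE, 0.05 U final) preincubated 5 min at 25 °C. Started with 10 mM acetyl- or butyrylthiocholine iodide; A412 followed every minute for 10 min, substrate-free blank.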

[2] = target: T1, Acetylcholinesterase (Homo sapiens, UniProt P22303); test: Inhibition of human erythrocyte AChE at 10 uM pre-incubated for 5 mins before acetylthiocholine iodide substrate by Ellman' method; how it was run: as §1
T1 sequence (P22303 whole entry): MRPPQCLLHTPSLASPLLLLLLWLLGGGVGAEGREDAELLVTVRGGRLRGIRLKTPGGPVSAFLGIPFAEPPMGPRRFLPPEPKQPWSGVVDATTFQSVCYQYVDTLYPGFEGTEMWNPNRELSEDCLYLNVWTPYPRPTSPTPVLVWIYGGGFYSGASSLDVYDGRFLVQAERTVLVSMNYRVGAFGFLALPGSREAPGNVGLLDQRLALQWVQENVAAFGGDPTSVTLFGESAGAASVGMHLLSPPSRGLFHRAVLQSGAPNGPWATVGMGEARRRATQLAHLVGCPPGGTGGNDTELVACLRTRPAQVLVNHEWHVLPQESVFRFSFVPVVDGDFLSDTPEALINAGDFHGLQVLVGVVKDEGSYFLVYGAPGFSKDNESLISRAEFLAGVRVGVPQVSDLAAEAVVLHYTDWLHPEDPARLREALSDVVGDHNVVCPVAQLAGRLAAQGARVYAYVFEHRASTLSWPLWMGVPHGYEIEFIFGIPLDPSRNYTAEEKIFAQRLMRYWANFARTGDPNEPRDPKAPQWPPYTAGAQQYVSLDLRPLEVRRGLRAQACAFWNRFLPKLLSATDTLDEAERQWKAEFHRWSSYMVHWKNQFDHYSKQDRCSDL

[3] = target: 5-hydroxytryptamine receptor 4 (Homo sapiens) (UniProt Q13639); test: Displacement of [3H]GR113808 from human 5-HT4R at 10 nM by radioligand binding assay
Chain of 5-hydroxytryptamine receptor 4 (Homo sapiens) (Q13639 whole entry): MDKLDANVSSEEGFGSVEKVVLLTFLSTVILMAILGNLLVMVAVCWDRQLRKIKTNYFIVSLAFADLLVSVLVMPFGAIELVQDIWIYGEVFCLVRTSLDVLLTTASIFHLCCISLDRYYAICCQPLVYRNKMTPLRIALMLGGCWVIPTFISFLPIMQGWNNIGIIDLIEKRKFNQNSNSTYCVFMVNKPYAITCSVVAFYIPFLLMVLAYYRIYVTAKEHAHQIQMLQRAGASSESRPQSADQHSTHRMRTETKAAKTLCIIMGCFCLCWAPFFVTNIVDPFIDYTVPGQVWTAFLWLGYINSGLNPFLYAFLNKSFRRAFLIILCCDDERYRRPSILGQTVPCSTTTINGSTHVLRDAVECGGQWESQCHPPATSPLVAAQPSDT
How it was run: (§2)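 Recombinant human 5-HT4 membranes, 2.5 μg protein, incubated in duplicate with 0.2 nM [3H]GR113808 in 25 mM Tris pH 7.4 for 60 min at 25 °C, with or without drug at 10−6 or 10−8 M. Filtered on PEI-presoaked GF/C filters, washed with ice-cold buffer. Nonspecific binding with 30 μM serotonin. Read-out is % inhibition of binding.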

[4] = target: 5-hydroxytryptamine receptor 4 (Homo sapiens) (UniProt Q13639); test: Agonist activity at HA-tagged 5-HT4R (unknown origin) expressed in COS7 cells assessed as cAMP accumulation by HTRF assay; format: functional, cell-based; set-up: concentration or dose not given beside the values; conditions: COS-7
[5] = target: Cholinesterase (Equus caballus) (UniProt P81908); test: Inhibition of equine serum BuChE at 10 uM pre-incubated for 5 mins before butyrylthiocholine iodide substrate by Ellman' method; how it was run: as §1
Chain of Cholinesterase (Equus caballus) (P81908 whole entry): as the sequence (P81908 whole entry) above

[6] = target: 5-hydroxytryptamine receptor 4 (Homo sapiens) (UniProt Q13639); test: Displacement of [3H]GR113808 from human 5-HT4R at 1 uM by radioligand binding assay; how it was run: as §2
[7] = tested on: Mus musculus; test: Toxicity in NMRI mouse assessed as induction of hypoactivity at 10 mg/kg, ip; format: organism-based; set-up: dose 10 mg/kg, route intraperitoneal; conditions: in vivo
How it was run: (§3)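 Mice in groups of four received graded IP doses of […]. Behavioural and neurological changes (hypo- or hyperactivity, ataxia, tremors, convulsion, etc.) were scored by standardized observation at 30 min, 3 h and 24 h against controls.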

[8] = tested on: Mus musculus; test: Toxicity in NMRI mouse assessed as induction of ataxia at 10 mg/kg, ip; format: organism-based; set-up: dose 10 mg/kg, route intraperitoneal; conditions: in vivo; how it was run: as §3
[9] = tested on: Mus musculus; test: Toxicity in NMRI mouse assessed as induction of sleep at 10 mg/kg, ip; format: organism-based; set-up: dose 10 mg/kg, route intraperitoneal; conditions: in vivo; how it was run: as §3
[10] = target: 5-hydroxytryptamine receptor 4 (Cavia porcellus, UniProt O70528); test: Displacement of [3H]GR113808 from 5-HT4R in guinea pig brain membranes incubated for 30 mins by radioligand binding assay; format: cell membranes, Membrane
Chain of 5-hydroxytryptamine receptor 4 (O70528 whole entry): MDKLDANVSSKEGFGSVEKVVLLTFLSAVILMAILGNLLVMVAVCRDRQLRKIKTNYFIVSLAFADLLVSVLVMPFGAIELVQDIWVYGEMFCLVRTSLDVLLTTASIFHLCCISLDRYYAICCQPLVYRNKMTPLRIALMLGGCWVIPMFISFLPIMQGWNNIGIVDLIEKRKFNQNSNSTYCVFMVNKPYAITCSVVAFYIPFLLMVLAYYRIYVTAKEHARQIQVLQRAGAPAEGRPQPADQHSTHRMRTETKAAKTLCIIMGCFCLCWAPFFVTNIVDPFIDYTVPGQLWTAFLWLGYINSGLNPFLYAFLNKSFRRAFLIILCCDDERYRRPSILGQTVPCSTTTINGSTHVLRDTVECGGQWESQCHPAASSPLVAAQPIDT

[11] = target: T1, Acetylcholinesterase; test: Inhibition of human erythrocyte AChE pre-incubated for 5 mins before acetylthiocholine iodide substrate by Ellman' method
[12] = tested on: Mus musculus; test: Toxicity in NMRI mouse assessed as induction of hyperactivity at 2 mg/kg, ip; format: organism-based; set-up: dose 2 mg/kg, route intraperitoneal; conditions: in vivo
How it was run: (§4)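 Behavioural and neurological changes scored by standardized observation at 30 min, 3 h and 24 h against controls.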

[13] = tested on: Mus musculus; test: Toxicity in NMRI mouse assessed as induction of irritability at 2 mg/kg, ip; format: organism-based; set-up: dose 2 mg/kg, route intraperitoneal; conditions: in vivo; how it was run: as §4
[14] = tested on: Mus musculus; test: Toxicity in NMRI mouse assessed as induction of exophtalmy at 2 mg/kg, ip; format: organism-based; set-up: dose 2 mg/kg, route intraperitoneal; conditions: in vivo; how it was run: as §4
[15] = tested on: Mus musculus; test: Antiamnesic activity in NMRI mouse assessed as reversal of scopolamine-induced spontaneous alteration deficit at 1 mg/kg, ip by Y maze test; format: functional, organism-based; set-up: dose 1 mg/kg
[16] = tested on: Mus musculus; test: Antiamnesic activity in NMRI mouse assessed as reversal of scopolamine-induced spontaneous alteration deficit at 0.1 mg/kg, ip co-administered with 0.3 mg/kg DPZ by Y maze test; format: functional, organism-based
How it was run: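 Scopolamine 0.5 mg/kg given SC 30 min before the Y-maze test. The reference combination was 0.1 mg/kg IP (30 min before) plus DPZ 0.3 mg/kg SC (20 min before), in 0.9% NaCl vehicle. Percent spontaneous alternation = actual/(total arm entries − 2) × 100. Mean ± SD, n = 10–12, univariate t test versus 50%.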

[17] = tested on: Mus musculus; test: Toxicity in NMRI mouse assessed as induction of passivity at 100 mg/kg, ip; format: organism-based; set-up: dose 100 mg/kg, route intraperitoneal; conditions: in vivo; how it was run: as §3
[18] = Toxicity in ip dosed NMRI mouse; format: organism-based; conditions: in vivo
[19] = tested on: Mus musculus; test: Toxicity in NMRI mouse assessed as induction of hypoactivity at 100 mg/kg, ip; format: organism-based; set-up: dose 100 mg/kg, route intraperitoneal; conditions: in vivo; how it was run: as §3
[20] = target: 5-hydroxytryptamine receptor 4 (Homo sapiens) (UniProt Q13639); test: Activity at 5-HT4R (unknown origin) expressed in COS7 cells assessed as increase in sAPPalpha release relative to 5-HT; format: cell-based; conditions: COS-7
[21] = tested on: Mus musculus; test: Toxicity in NMRI mouse assessed as toxic symptoms at 1 to 10 mg/kg, ip; format: organism-based; set-up: dose 1-10 mg/kg, route intraperitoneal; conditions: in vivo; how it was run: as §3
[22] = tested on: Mus musculus; test: Increase in sAPPalpha level in C57BL/6 mouse CSF at 1 mg/kg, ip measured after 90 mins by ELISA method; format: functional, organism-based; set-up: dose 1 mg/kg
How it was run: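 Wild-type C57BL/6 mice, 2 months old, n = 7/group. Single IP injection of vehicle (0.9% NaCl, 0.2% DMSO) or drug. After 90 min, CSF was taken from the cisterna magna under anesthesia, frozen at −80 °C and heated at 60 °C for 5 min. sAPPα measured by mouse/rat ELISA read at 620/450 nm. Unpaired t test.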

[23] = tested on: Mus musculus; test: Antidepressant-like activity in NMRI mouse assessed as reduction in immobility time at 0.3 mg/kg, ip administered 30 mins before test; format: functional, organism-based; set-up: dose 0.3 mg/kg
How it was run: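 Male NMRI mice given drug in 0.9% NaCl IP 30 min before the test, not pretested. Each mouse swam 6 min in a 12 cm diameter cylinder, water 13 cm deep at 23−24 °C. Immobility was scored over the last 4 min. n = 10−12, SNK test versus NaCl.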

[24] = tested on: Mus musculus; test: Toxicity in NMRI mouse assessed as effect on spontaneous locomotor activity at 10 mg/kg, ip dosed 30 mins before placing mouse in actimeter; format: organism-based; set-up: dose 10 mg/kg, route intraperitoneal; conditions: in vivo, 0.5 h
How it was run: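 Adult male NMRI mice were dosed IP 30 min before being placed individually in an infrared actimeter. Beam interruptions were counted over 30 min. Mean ± SD, n = 9–10, SNK test versus NaCl.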

[25] = tested on: Mus musculus; test: Antiamnesic activity in NMRI mouse assessed as reversal of scopolamine-induced spontaneous alteration deficit at 0.3 mg/kg, ip by Y maze test; format: functional, organism-based; set-up: dose 0.3 mg/kg
How it was run: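 Male NMRI mice, 3 months old, 35−40 g. Scopolamine 0.5 mg/kg SC 30 min before the Y-maze test; test drug in 0.9% NaCl IP 30 min before. Spontaneous alternation = actual/possible alternations (total arm entries minus two) × 100. n = 10−12. Compared with 50% by univariate t test.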

In the case of COc1cc(N)c(Cl)cc1C(=O)OCC1CCN(CC2CCCCC2)CC1, the IC50 [1] is reported as 4100 nM.

With CO/N=C(\CCC1CCN(CC2CCCCC2)CC1)c1cc(Cl)c(N)cc1OC the inhibition [2] was 33% and the IC50 [1] was 7420 nM.

COc1cc(N)c(Cl)cc1C(=O)CCC1CCN(CCC2CCCCC2)CC1 showed an IC50 [1] of 6340 nM.

COc1cc(N)c(Cl)cc1C(=O)CCC1CCN(CC2CCNCC2)CC1 showed an inhibition [3] of 69%, an Activity [4] of 20% and an inhibition [5] of 26%. The inhibition [6] was 100%.

In the case of COc1cc(N)c(Cl)cc1C(=O)CCC1CCN(CC2CCCCC2C)CC1 (stereo not given), the IC50 [1] is reported as 4340 nM.

In the case of CN(C)CCCN1c2ccccc2Sc2ccc(Cl)cc21 [CHLORPROMAZINE], the Activity [7] is reported as “Toxic”, the Activity [8] is reported as “Toxic” and the Activity [9] is reported as “Toxic”.

COc1cc(N)c(Cl)cc1C(=O)NCC1CCN(CC2CCCCC2)CC1 gave an inhibition [2] of 45% and a Ki [10] of 2.25 nM.

With COc1cc(N)c(Cl)cc1C(=O)CCC1CCN(Cc2cccnc2)CC1 the IC50 [11] was 45 nM, the IC50 [1] was 9160 nM and the Ki [10] was 20.4 nM.

For CC(N)Cc1ccccc1 (stereo not given) [AMPHETAMINE], the Activity [12] was “Toxic”, the Activity [13] was “Toxic” and the Activity [14] was “Toxic”.

In the case of COc1cc2c(cc1OC)C(=O)C(CC1CCN(Cc3ccccc3)CC1)C2 (stereo not given), the Activity [15] is reported as “Active”.

In the case of COc1cc(N)c(Cl)cc1C(=O)CCC1CCN(CC2CCC2)CC1, the inhibition [5] is reported as 47%.

In the case of CCCCN1CCC(CCC(=O)c2cc(Cl)c(N)cc2OC)CC1, the Activity [16] is reported as “Active”, the IC50 [11] is reported as 403 nM and the Ki [10] is reported as 9.3 nM.

COc1cc(N)c(Cl)cc1/C(CCC1CCN(CC2CCCCC2)CC1)=N/O showed a Ki [10] of 193 nM.

In the case of COc1cc(N)c(Cl)cc1C(=O)CCC1CCN(CC2CC2)CC1, the IC50 [1] is reported as 6600 nM.

For COc1cc(N)c(Cl)cc1C(=O)CCC1CCN(Cc2ccccc2)CC1, the inhibition [3] was 41%, the IC50 [11] was 8.5 nM and the Activity [4] was 65%. The IC50 [1] was 1830 nM, the inhibition [6] was 100% and the Ki [10] was 14.3 nM.

For COc1cc(N)c(Cl)cc1C(=O)CCC1CCN(CC2CCCCC2)CC1, the Activity [17] was “Toxic”, the LD50 [18] was 75 mg/kg and the Activity [19] was “Toxic”. The Emax [20] was 22.5%, the inhibition [3] was 73% and the Activity [21] was “Non-toxic”. For the same compound, the Activity [22] was “Active”, the Activity [23] was “Active” and the Activity [4] was 48.3%. For the same compound, the IC50 [1] was 3530 nM, the inhibition [6] was 100% and the Activity [24] was “Non-toxic”. The Activity [25] was “Active”.

COc1cc(N)c(Cl)cc1C(O)CCC1CCN(CC2CCCCC2)CC1 (stereo not given) showed an IC50 [11] of 1030 nM, an IC50 [1] of 3640 nM and a Ki [10] of 122 nM.

COc1cc(N)c(Cl)cc1C(=O)CCC1CCN(Cc2ccncc2)CC1 showed an IC50 [11] of 121 nM, an inhibition [5] of 46% and a Ki [10] of 20.6 nM.

COc1cc(N)c(Cl)cc1C(=O)CCC1CCN(CC2CCCC2)CC1 showed an inhibition [3] of 58%, an Activity [4] of 48% and an IC50 [1] of 6910 nM. It also gave an inhibition [6] of 100%.

COc1cc(N)c(Cl)cc1C(=O)CCC1CCN(CC2CCCCCC2)CC1 gave an inhibition [3] of 46%, an Activity [4] of 58% and an IC50 [1] of 4000 nM. It also gave an inhibition [6] of 99%.
